{"data": "Assay results gathered from unrelated publications", "target": "Serine/threonine-protein kinase N2 (PKN2, Homo sapiens, UniProt Q16513)", "note": "Each line is one published result; the experiments were not run side by side."}
{"SMILES": "C[C@@H]1CCN(c2nccc(-c3cnn4ncccc34)n2)C1", "assay": "binding", "setting": "1 µM", "remaining binding [%]": 71}
{"SMILES": "CN(C)C(=O)Cn1cc(-c2nc(C3(c4ccc(-c5cnc(N)nc5)cc4)CC3)no2)cn1", "assay": "cell-free assay, competition with immobilised ligand", "setting": "1 µM", "remaining binding [%]": 77}
{"SMILES": "CN(C)c1nccc(-c2cnc3ncccn23)n1", "assay": "binding", "setting": "1 µM", "remaining binding [%]": 93}
{"SMILES": "Cc1nc(C2CCN(C(=O)c3ccc(OC(F)(F)F)cc3N)CC2)c2ncc(N3CCN(C)CC3)cc2n1", "assay": "cell-free assay, competition with immobilised ligand", "setting": "1 µM", "remaining binding [%]": 100}
{"SMILES": "O=C(c1ccc(Nc2nccc(-c3cc4ccccc4s3)n2)cc1)N1CCC(N2CCCC2)CC1", "assay": "binding, competition with immobilised ligand", "setting": "1 µM", "remaining binding [%]": 45}
{"SMILES": "CN(C)c1nccc(-c2cnn3ncccc23)n1", "assay": "binding", "setting": "1 µM", "remaining binding [%]": 100}
{"SMILES": "O=C(Nc1c[nH]nc1C(=O)NC1CCNCC1)c1cc(F)cc(F)c1", "assay": "binding, competition with immobilised ligand", "setting": "1 µM", "remaining binding [%]": 100}
{"SMILES": "FC(F)(F)Oc1cccc(-c2cnc3ccc(-c4ccncc4)nn23)c1", "assay": "cell-free assay, competition with immobilised ligand", "setting": "5 µM", "remaining binding [%]": 91}
{"SMILES": "C=CC(=O)N1CCC(C(=O)NCC(=O)N2CCN(c3nc(-c4cnc(N)nc4C(F)F)nc(N4CCOCC4)n3)CC2)CC1", "assay": "binding, competition with immobilised ligand", "setting": "1 µM", "remaining binding [%]": 84}
{"SMILES": "N[C@H]1CCN(c2nccc(-c3cnn4ncccc34)n2)C1", "assay": "binding", "setting": "1 µM", "remaining binding [%]": 71}
{"SMILES": "O=C(NCCCC1CCCCC1)c1ccc(CNC(=O)c2cnn(-c3ccccc3)c2C(F)(F)F)cc1", "assay": "cell-free assay, competition with immobilised ligand", "setting": "0.1 µM", "remaining binding [%]": 100}
{"SMILES": "CCN1CCN(Cc2ccc(C(=O)Nc3ccc(C)c(Oc4ccc5c(c4)CC(=O)N5)c3)cc2C(F)(F)F)CC1", "assay": "binding, competition with immobilised ligand", "setting": "1 µM", "remaining binding [%]": 100}
{"SMILES": "CN([C@@H]1CCc2c(CC(=O)O)c3cc(S(C)(=O)=O)ccc3n2C1)S(=O)(=O)c1ccc(F)cc1", "assay": "cell-free assay, competition with immobilised ligand", "setting": "1 µM", "remaining binding [%]": 100}
{"SMILES": "COc1cnc(Nc2cccc(S(N)(=O)=O)c2)nc1N1CCN(c2ccccc2)CC1", "assay": "binding, competition with immobilised ligand", "setting": "1 µM", "remaining binding [%]": 100}
{"SMILES": "O=C1NC(c2ccccn2)Sc2ccccc21 (stereo not shown)", "assay": "cell-free assay, competition with immobilised ligand", "setting": "1 µM", "remaining binding [%]": 100}
{"SMILES": "CN(CCCC(F)(F)F)c1nccc(-c2cnn3ncccc23)n1", "assay": "binding", "setting": "1 µM", "remaining binding [%]": 74}
{"SMILES": "CNC(=O)[C@@H]1CC[C@@H](n2c(-c3ccc4cnccc4c3)nc3ccc(C(=O)NCc4cccc(C(N)=O)c4)cc32)C1", "assay": "binding, competition with immobilised ligand", "setting": "1 µM", "remaining binding [%]": 94}
{"SMILES": "O=C(NCCCN1CCOCC1)c1ccc(Nc2ncc(Cl)c(-c3ccc(Cl)s3)n2)cc1", "assay": "binding, competition with immobilised ligand", "setting": "1 µM", "remaining binding [%]": 36}
{"SMILES": "CC1CCCN1c1nccc(-c2cnn3ncccc23)n1 (stereo not shown)", "assay": "binding", "setting": "1 µM", "remaining binding [%]": 89}
{"SMILES": "COc1cccc(CNC(=O)c2nc3scc(COCc4ccc(C(=O)O)cc4)c3c(=O)[nH]2)c1", "assay": "cell-free assay, competition with immobilised ligand", "setting": "1 µM", "remaining binding [%]": 98}
{"SMILES": "CN(c1nccc(-c2cnn3ncccc23)n1)C1CC1", "assay": "binding", "setting": "1 µM", "remaining binding [%]": 89}
{"SMILES": "O=C(NCCCN1CCOCC1)c1ccc(Nc2nccc(-c3cc4ccccc4s3)n2)cc1", "assay": "binding, competition with immobilised ligand", "setting": "1 µM", "remaining binding [%]": 53}
